Marks after values point to notes of the source that are not given here.
Assays:
[1] = Laser flash photolysis / femtosecond pump-probe spectroscopy; assay type: physicochemical
How it was run: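 Pump: 266 nm pulses (frequency-doubled 532 nm NOPA output from a 775 nm Ti/Sa laser), 1 μJ, <150 fs. Probe: supercontinuum from a CaF2 plate, 270–690 nm. Sample flowed through a 0.4 mm cell with a 0.2 mm spot. Probe and reference were read on photodiode arrays; cross-correlation <100 fs. Data to 50 ps were chirp-corrected, and 3–6 scans of 400 shots/point were averaged.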

[2] = Photolysis quantum yields; assay type: physicochemical; conditions: for Φdis, disappearance quantum yield (pHP diethyl phosphates) / Φdis, disappearance quantum yield (pHP acetates): λ = 300 nm; for Photochemical reactivity: photolysis in unbuffered H2O; for Φdis, disappearance quantum yield (pHP acetates): 20% aq CH3CN or DMSO
How it was run: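 Caged compound (1–9 mmol/L) plus internal standard (caffeine or 4-acetamidophenol) in water, buffer or solvent, in a quartz tube. Irradiated in a Rayonet carousel (two 15 W, 3000 Å Hg lamps), with ferrioxalate actinometry. Aliquots taken every 30 s up to 5 min, diluted and run on C18 LC-MS (water/methanol gradient with ammonium formate/formic acid), three injections each. Quantitation used calibration curves; Φ = concentration change / photons absorbed. 1H NMR in D2O confirmed products.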

[3] = Stability to aqueous hydrolysis; assay type: physicochemical; conditions: compared with other pHP phosphates
[4] = cited from earlier work
[5] = 300 nm, pH 7.3, HEPES (0.01 mol/L) and LiClO4 (0.1 mol/L)
[6] = 300 nm, pH 8.2, HEPES (0.01 mol/L) and LiClO4 (0.1 mol/L)
[7] = unbuffered 18 MΩ Ultrapure H2O, conversion <2%
[8] = unbuffered H2O, singlet λmax ~ 315 nm
[9] = 300 nm, pH 5.0, ammonium acetate (0.01 mol/L), buffered CH3CN–H2O
[10] = unbuffered H2O with acetonitrile (5%) added to dissolve the ester

Molecule: NCCCC(=O)OCC(=O)c1ccc(O)c(C(N)=O)c1.O=C(O)C(F)(F)F [Compound 11, 4-(2-(3-Carbamoyl-4-hydroxyphenyl)-2-oxoethoxy)-4-oxobutan-1-aminium-2,2,2-trifluoroacetate]
- k2, rate constant for triplet decay ([1]; unbuffered H2O): 2.2 109 s^−1

Molecule: CCOP(=O)(OCC)OCC(=O)c1cc(OC)c(O)c(OC)c1 [Compound 29, Diethyl (2-(4-hydroxy-3,5-dimethoxyphenyl)-2-oxoethyl) phosphate]
- Φdis, disappearance quantum yield (pHP diethyl phosphates) ([2]; 50% aq CH3CN): 0.44 ^d
- Φdis, disappearance quantum yield ([2]; λ = 350 nm, 50% aq CH3CN): d Φdis = 0.13 at λ = 350 nm.

Molecule: Cc1cc(C(=O)COC(=O)CCCN)cc(C)c1O.O=C(O)C(F)(F)F [Compound 8, 4-(2-(4-Hydroxy-3,5-dimethylphenyl)-2-oxoethoxy)-4-oxobutan-1-aminium-2,2,2-trifluoroacetate]
- Φapp, quantum yield for the appearance of GABA [2, 5]: 0.17
- Φapp, quantum yield for the appearance of rearranged acid [2, 5]: 0.15
- Φdis, quantum yield for the disappearance of pHP GABA [2, 5]: 0.17
- Φapp, quantum yield for the appearance of GABA [2, 6]: 0.11
- Φapp, quantum yield for the appearance of rearranged acid [2, 6]: 0.09
- Φdis, quantum yield for the disappearance of pHP GABA [2, 6]: 0.11
- Φapp, quantum yield for the appearance of GABA [2, 7]: 0.14
- Φapp, quantum yield for the appearance of rearranged acid [2, 7]: 0.13
- Φdis, quantum yield for the disappearance of pHP GABA [2, 7]: 0.15

Molecule: COc1cc(C(=O)COC(=O)CCCN)ccc1O.O=C(O)C(F)(F)F [Compound 2, 4-(2-(4-Hydroxy-3-methoxyphenyl)-2-oxoethoxy)-4-oxobutan-1-amonium-2,2,2-trifluoroacetate]
- Φapp, quantum yield for the appearance of GABA [2, 7]: 0.06
- k2, rate constant for triplet decay ([1]; unbuffered H2O): 1.3 109 s^−1
- k1, rate constant for triplet rise [1, 8]: 2.2 1011 s^−1

Molecule: COC(=O)c1cc(C(=O)COC(=O)CCCN)ccc1O.O=C(O)C(F)(F)F [Compound 10, 4-(2-(4-Hydroxy-3-(methoxycarbonyl)phenyl)-2-oxoethoxy)-4-oxobutan-1-aminium-2,2,2-trifluoroacetate]
- k2, rate constant for triplet decay ([1]; unbuffered H2O): 1.3 109 s^−1
- k1, rate constant for triplet rise [1, 8]: 3.2 1011 s^−1

Molecule: NCCCC(=O)OCC(=O)c1ccc(O)cc1.O=C(O)C(F)(F)F [Compound 1, 4-(2-(4-Hydroxyphenyl)-2-oxoethoxy)-4-oxobutan-1-aminium-2,2,2-trifluoroacetate]
- Φapp, quantum yield for the appearance of GABA [2, 9]: 0.20
- Φapp, quantum yield for the appearance of rearranged acid [2, 9]: 0.18
- Φdis, quantum yield for the disappearance of pHP GABA [2, 9]: 0.21
- Φapp, quantum yield for the appearance of GABA [2, 5]: 0.20
- Φapp, quantum yield for the appearance of rearranged acid [2, 5]: 0.20
- Φdis, quantum yield for the disappearance of pHP GABA [2, 5]: 0.21
- Φapp, quantum yield for the appearance of GABA [2, 6]: 0.09
- Φapp, quantum yield for the appearance of rearranged acid [2, 6]: 0.06
- Φdis, quantum yield for the disappearance of pHP GABA [2, 6]: 0.09
- Φapp, quantum yield for the appearance of GABA [2, 7]: 0.19
- Φapp, quantum yield for the appearance of rearranged acid [2, 7]: 0.16
- Φdis, quantum yield for the disappearance of pHP GABA [2, 7]: 0.20
- k2, rate constant for triplet decay ([1]; unbuffered H2O): 3.0 ^c 109 s^−1
- k1, rate constant for triplet rise [1, 8]: 4.4 1011 s^−1

Molecule: NCCCC(=O)OCC(=O)c1ccc(O)cc1O.O=C(O)C(F)(F)F [Compound 5, 4-(2-(2,4-Dihydroxyphenyl)-2-oxoethoxy)-4-oxobutan-1-aminium-2,2,2-trifluoroacetate]
- Photochemical reactivity [2]: Note: NA, not available. All runs were low conversions to products (<2%). Standard deviations are <±0.02. 3-NO2 (12), 3-OH (4), and 2-OH (5) did not react under these conditions and are omitted. Unbuffered 18 MΩ Ultrapure H2O was used.

Molecule: CCOP(=O)(OCC)OCC(=O)c1c(OC)cc(O)cc1OC [Compound 31, Diethyl (2-(4-hydroxy-2,6-dimethoxyphenyl)-2-oxoethyl) phosphate]
- Φdis, disappearance quantum yield (pHP diethyl phosphates) ([2]; 50% aq CH3CN): 0.69
- Stability to aqueous hydrolysis (qualitative) [3]: less stable to aqueous hydrolysis

Molecule: NCCCC(=O)OCC(=O)c1ccc(O)c(O)c1.O=C(O)C(F)(F)F [Compound 4, 4-(2-(3,4-Dihydroxyphenyl)-2-oxoethoxy)-4-oxobutan-1-aminium-2,2,2-trifluoroacetate]
- Photochemical reactivity [2]: Note: NA, not available. All runs were low conversions to products (<2%). Standard deviations are <±0.02. 3-NO2 (12), 3-OH (4), and 2-OH (5) did not react under these conditions and are omitted. Unbuffered 18 MΩ Ultrapure H2O was used.

Molecule: CCOP(=O)(OCC)OCC(=O)c1ccc(O)c(C(C)=O)c1 [Compound 32, 2-(3-Acetyl-4-hydroxyphenyl)-2-oxoethyl diethyl phosphate]
- Φdis, disappearance quantum yield (pHP diethyl phosphates) ([2]; 50% aq CH3CN): 0.03

Molecule: Cc1cc(C(=O)COC(=O)CCCN)ccc1O.O=C(O)C(F)(F)F [Compound 6, 4-(2-(4-Hydroxy-3-methylphenyl)-2-oxoethoxy)-4-oxobutan-1-aminium-2,2,2-trifluoroacetate]
- Φapp, quantum yield for the appearance of GABA [2, 5]: 0.16
- Φapp, quantum yield for the appearance of rearranged acid [2, 5]: 0.13
- Φdis, quantum yield for the disappearance of pHP GABA [2, 5]: 0.15
- Φapp, quantum yield for the appearance of GABA [2, 6]: 0.08
- Φapp, quantum yield for the appearance of rearranged acid [2, 6]: 0.06
- Φdis, quantum yield for the disappearance of pHP GABA [2, 6]: 0.08
- Φapp, quantum yield for the appearance of GABA [2, 7]: 0.14
- Φapp, quantum yield for the appearance of rearranged acid [2, 7]: 0.13
- Φdis, quantum yield for the disappearance of pHP GABA [2, 7]: 0.15

Molecule: COc1cc(C(=O)COC(=O)CCCN)cc(OC)c1O.O=C(O)C(F)(F)F [Compound 3, 4-(2-(4-Hydroxy-3,5-dimethoxyphenyl)-2-oxoethoxy)-4-oxobutan-1-amonium-2,2,2-trifluoroacetate]
- Φapp, quantum yield for the appearance of GABA [2, 7]: 0.03
- Φdis, quantum yield for the disappearance of pHP GABA [2, 7]: 0.03
- k1, rate constant for triplet rise [1, 10]: 2.7 1011 s^−1
- k2, rate constant for triplet decay [1, 10]: 2.8 ^d 109 s^−1

Molecule: CC(=O)OCC(=O)c1ccc(O)cc1C#N [Compound 25, 2-(2-Cyano-4-hydroxyphenyl)-2-oxoethyl acetate]
- Φdis, disappearance quantum yield (pHP acetates) [2]: 0.17

Molecule: CC(=O)OCC(=O)c1ccc(O)c(C#N)c1 [Compound 26, 2-(3-Cyano-4-hydroxyphenyl)-2-oxoethyl acetate]
- Φdis, disappearance quantum yield (pHP acetates) [2]: 0.08

Molecule: NCCCC(=O)OCC(=O)c1ccc(O)c(C(=O)O)c1.O=C(O)C(F)(F)F [Compound 9, 4-(2-(3-Carboxy-4-hydroxyphenyl)-2-oxoethoxy)-4-oxobutan-1-aminium-2,2,2-trifluoroacetate]
- k2, rate constant for triplet decay ([1]; unbuffered H2O): 1.0 109 s^−1
- k1, rate constant for triplet rise [1, 8]: 2.1 1011 s^−1

Molecule: NCCCC(=O)OCC(=O)c1ccc(O)c([N+](=O)[O-])c1.O=C(O)C(F)(F)F [Compound 12, 4-(2-(4-Hydroxy-3-nitrophenyl)-2-oxoethoxy)-4-oxobutan-1-aminium-2,2,2-trifluoroacetate]
- Photochemical reactivity [2]: Note: NA, not available. All runs were low conversions to products (<2%). Standard deviations are <±0.02. 3-NO2 (12), 3-OH (4), and 2-OH (5) did not react under these conditions and are omitted. Unbuffered 18 MΩ Ultrapure H2O was used.

Molecule: CCOP(=O)(OCC)OCC(=O)c1ccc(O)c(OC)c1 [Compound 28, Diethyl (2-(4-hydroxy-3-methoxyphenyl)-2-oxoethyl) phosphate]
- Φdis, disappearance quantum yield (pHP diethyl phosphates) ([2]; 50% aq CH3CN): 0.39

Molecule: CCOP(=O)(OCC)OCC(=O)c1ccc(O)cc1OC [Compound 30, Diethyl (2-(4-hydroxy-2-methoxyphenyl)-2-oxoethyl) phosphate]
- Φdis, disappearance quantum yield (pHP diethyl phosphates) ([2]; 50% aq CH3CN): 0.59
- Stability to aqueous hydrolysis (qualitative) [3]: less stable to aqueous hydrolysis

Molecule: CC(=O)c1ccc(O)cc1 [Compound 1d, p-hydroxyacetophenone, reference compound]
- Reduction of pKa of the excited triplet state relative to ground-state pKa [4]: about 4.3 pKa units

Molecule: p-hydroxyphenacyl [pHP]
- Triplet energy of the conjugate base ([4]; conjugate base of pHP): 61.2 kcal/mol
- Triplet energy ([4]; un-ionized pHP): 71.6 kcal/mol

From publication PMC3891043 (Canadian journal of chemistry, 2011)
